Only some compounds are listed: those with a hit (about 1.8% of all), similar ones and a draw of the others.
Tb MetRS inh: Trypanosoma brucei MetRS inhibition; purified T. brucei MetRS, ATP depletion, Kinase-Glo luminescence; inhibition, % at 11.9 µM; 360,000 tested, 0.4% active;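 active = inhibition above a per-plate cutoff of the control wells' mean inhibition plus 3 SD, cut at about 5.5% in these data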;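 note: 0% = DMSO wells median and 100% = median of wells with control inhibitor compound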
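Measured by: Kinase-Glo luciferase luminescence reporting remaining unconsumed ATP. Material: purified T. brucei MetRS enzyme. Doses: 11.9 µM compound single dose, 0.9% DMSO. Medium: HEPES buffer containing pyrophosphatase, BSA, spermine, DTT. Times: 15 min preincubation, 2 h reaction, all 25 °C. Reagent: methionine, ATP and bulk E. coli tRNA.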
PREPL inhibitor: inhibits the human prolyl oligopeptidase-like enzyme | AID 2751 | recombinant PREPL, fluorescence polarization activity-based probe | Q4J6C6 | 320,000 tested, 0.68% active | inhibition, % at 5.96 µM; in the data active = inhibition above about 43%;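 note: 0% = enzyme with DMSO and 100% = wells lacking enzyme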
Target sequence (Q4J6C6 whole entry, looked up): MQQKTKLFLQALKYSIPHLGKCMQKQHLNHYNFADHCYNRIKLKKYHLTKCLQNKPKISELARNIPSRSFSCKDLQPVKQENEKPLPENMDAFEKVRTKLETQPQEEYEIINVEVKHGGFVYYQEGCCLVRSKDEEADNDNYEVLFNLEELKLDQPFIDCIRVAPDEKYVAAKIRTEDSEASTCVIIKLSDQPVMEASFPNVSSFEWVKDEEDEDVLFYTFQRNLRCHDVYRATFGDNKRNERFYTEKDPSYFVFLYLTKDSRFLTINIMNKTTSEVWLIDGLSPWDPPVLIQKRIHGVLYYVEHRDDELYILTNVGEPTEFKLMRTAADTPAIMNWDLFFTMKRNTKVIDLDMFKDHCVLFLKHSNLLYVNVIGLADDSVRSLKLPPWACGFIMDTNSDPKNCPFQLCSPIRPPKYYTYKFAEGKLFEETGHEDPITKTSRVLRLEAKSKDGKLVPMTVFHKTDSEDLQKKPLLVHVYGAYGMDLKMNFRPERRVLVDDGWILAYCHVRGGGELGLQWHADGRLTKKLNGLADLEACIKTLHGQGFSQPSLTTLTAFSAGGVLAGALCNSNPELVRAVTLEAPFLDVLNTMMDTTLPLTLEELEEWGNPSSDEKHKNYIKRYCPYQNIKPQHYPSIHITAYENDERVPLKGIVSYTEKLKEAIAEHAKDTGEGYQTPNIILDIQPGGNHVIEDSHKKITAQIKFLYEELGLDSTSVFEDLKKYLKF
SKN-1 inh: blocks SKN-1 activity in C. elegans. C. elegans VP596 Pgst-4::GFP/RFP ratio, acrylamide-induced, 24 h. inhibition, % at 21.8 µM. 360,000 tested, 0.49% active;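 active = interference check ratio from 0.5 to 1.5 plus GFP to RFP signal ratio inhibition reaching or exceeding a fixed threshold, cut at about 30% in these data, passing the limit was not always enough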
MT1-MMP act inh: blocks activation of human MT1-MMP; P50281; HT1080 RFP-PRO-GFP cells, GFP/RFP ratio fluorescence, overnight; percent of plate control window, DMSO zero; GFP/RFP ratio change, % at 20 µM; 360,000 tested, 0.061% active; AID 651647;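 active = GFP/RFP ratio change of at least 30% with cell ATP level not reduced by more than half and red fluorescence within 50% of control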
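Test system: HT1080 cells expressing an RFP-PRO-GFP fluorescent reporter construct / Compound dosing: single-point 20 µM compound, 1% DMSO / Schedule: cells overnight before dosing, compound overnight, 37 °C, 5% CO2 / Evaluation: GFP/RFP fluorescence ratio / Control set: DMSO and RFP-L50D-GFP cell wells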
iPSC survival up: hiPSC single-cell survival enhancement; ATPlite luminescence; 100% = ROCK inhibitor wells, 0% = DMSO; survival enhancement, % at 20 µM; 360,000 tested, 0.044% active; AID 602274; in the data active = survival enhancement above about 18%;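 note: cells exposed to compounds for 16 hours before the ATP read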
eLon inh: inhibits E. coli Lon protease. purified E. coli Lon protease, fluorescence polarization. inhibition, % at 7.94 µM. 360,000 tested, 0.42% active. AID 602123; in the data active = inhibition above about 13%, passing the limit was not always enough;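 note: 0% = enzyme with probe and DMSO and 100% = no enzyme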
E coli Lon conf: confirmation of E. coli Lon protease inhibitors; shares compounds with eLon inh; purified E. coli Lon, fluorescence polarization; inhibition, % at 7.94 µM; 1,400 tested, 31% active; in the data active = inhibition above about 16%;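 note: 0% = enzyme with probe and DMSO and 100% = no enzyme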
Tb MetRS conf: confirmation of Trypanosoma brucei MetRS inhibitors; T. brucei MetRS enzyme, luminescence (ATP depletion); inhibition, % at 11.9 µM; shares compounds with Tb MetRS inh; 1,400 tested, 93% active; in the data active = inhibition above about 7%
Jurkat cytotox: kills Jurkat cells in T. brucei MetRS counterscreen | Jurkat cells viability, ATP luminescence | shares compounds with Tb MetRS inh | 1,400 tested, 12% active | inhibition, % at 8.3 µM; in the data active = inhibition above about 15%;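 note: 0% = vehicle and 100% = reference inhibitor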
Tb MetRS inh FP: inhibits T. brucei methionyl tRNA synthetase in orthogonal FP test; 1,400 tested, 44% active; AID 651607; shares compounds with Tb MetRS inh; inhibition, % at 11.9 µM; purified T. brucei MetRS, fluorescence polarization; in the data active = inhibition above about 17%;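 note: 0% = vehicle wells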
An asterisk follows results filed as active; · = not tested or not shown; + = active, no number.

SMILES | Tb MetRS inh | PREPL inhibitor | SKN-1 inh | MT1-MMP act inh | iPSC survival up | eLon inh | E coli Lon conf | others
O=c1[nH]c(=O)n(Cc2ccco2)c(O)c1C=NCc1ccc2c(c1)OCO2 | 0.2 | 14.6 | -0.2 | -2.1 | 5.1 | 19.7* | 0.3
Cc1cc(=O)oc2cc3c(cc12)CCCN3 | -0.6 | 5.1 | 8.7 | 0.2 | -0.6 | -1.8 | ·
Cc1nn(Cc2ccccc2Cl)c(Cl)c1C(=O)O | -0.2 | 6.8 | -6.5 | 4.0 | 0.7 | 15.3* | -42.7
N#CC1c2ccccc2-n2nncc2CN1S(=O)(=O)c1cc(Cl)cc(Cl)c1 (stereo not given) | -0.6 | · | -11.3 | 1.1 | -1.8 | -5.1 | ·
Nc1cc(Cl)c2nonc2c1[N+](=O)[O-] | 0.6 | 3.4 | -6.6 | -27.3 | 4.4 | 0.9 | ·
O=c1[nH]c(O)c(/C=C2\C=Nc3ccc(OCc4ccccc4)cc32)c(=O)[nH]1 | 0.1 | 4.1 | 13.4 | 2.7 | 0.1 | 26.9* | 30.4*
O=C1NCN(c2ccccc2)C12CCN(C(c1ccccc1OC(F)(F)F)c1nnnn1-c1ccc3c(c1)OCCO3)CC2 (stereo not given) | -0.2 | · | 20.2 | -1.1 | 3.0 | -6.9 | ·
O=C1NC(=O)C(=Cc2ccc(N3CCN(C(=O)c4ccccc4)CC3)c([N+](=O)[O-])c2)C(=O)N1 | 12.9* | 7.2 | 5.5 | · | -1.4 | 1.3 | · | Tb MetRS conf=18.5*;Jurkat cytotox=0.7;Tb MetRS inh FP=4.9
NNC(=O)c1nc[nH]c1C(=O)Nc1ccc(Cl)cc1C(=O)c1ccccc1 | -0.4 | · | -6.9 | 1.1 | -0.3 | -4.2 | ·
Cc1nccc2c1[nH]c1ccc(Br)cc12 | 9.0* | 5.7 | 10.6 | -1.4 | -3.4 | -2.4 | · | Tb MetRS conf=17.1*;Jurkat cytotox=2.6;Tb MetRS inh FP=8.8
O=[N+]([O-])/C=C1/NCCN1Cc1ccc(Cl)nc1 | -1.1 | 4.8 | 0.8 | 1.3 | 3.7 | -2.8 | ·
CN1C[C@H](CO)C=C2c3cccc4[nH]cc(c34)C[C@H]21 | -1.2 | 42.4 | 12.9 | -48.7 | -1.4 | 84.2* | 7.4
OC(CN1CCC(c2c[nH]c3ccccc23)CC1)C(F)(F)F (stereo not given) | -0.5 | -7.7 | 5.8 | 1.9 | 0.3 | 1.6 | ·
Cc1ccc(NC(=O)CN2C(=O)CN=C(c3ccccc3)c3cc(Cl)ccc32)cc1 | 58.7* | 12.3 | -6.5 | 1.1 | 0.5 | 1.4 | · | Tb MetRS conf=80.6*;Jurkat cytotox=5.7;Tb MetRS inh FP=53.0*
CC(=O)c1cn(CC(=O)NCCc2c[nH]c3ccccc23)c2ccccc12 | -0.2 | -8.8 | 10.1 | 4.9 | -0.5 | -4.4 | ·
COc1ccc2c(c1)[nH]c1c(C)nccc12 | 0.0 | -5.9 | -2.7 | -9.6 | -2.4 | -4.3 | ·
CN1CCN(Cc2cc(C(C)(C)C)c(O)c(C(C)(C)C)c2)CC1 | -0.5 | 10.3 | 2.3 | -3.3 | -0.6 | 25.2* | -9.1
CCCCn1c(=O)c(C(=O)NCc2ccccc2OC)c(O)c2ccccc21 | -0.8 | -5.1 | -27.0 | 0.9 | 0.5 | 66.3* | -1.4
COc1ccc(-c2ccc3c(c2)CNCc2cnnn2-3)cc1 | -0.4 | · | -5.4 | 3.4 | 3.3 | -3.0 | ·
CC1=C(N2CC2)C(=O)C(CO)=C(N2CC2)C1=O | -0.2 | · | 18.6 | -32.1 | -5.5 | -6.0 | ·
CCOCCCn1c(N)c(C(=O)Nc2sc3c(c2C(=O)OC)CCCC3)c2nc3ccccc3nc21 | 8.3* | -4.3 | 19.5 | -134.3 | -1.9 | -58.4 | · | Tb MetRS conf=2.1;Jurkat cytotox=1.3;Tb MetRS inh FP=6.8
COc1ccc2[nH]c(C)c(CCNCc3cccnc3)c2c1 | -0.4 | 16.8 | 4.5 | -4.0 | -0.5 | 68.6* | 32.9*

Screening data (PubChem BioAssay)
